Hep lipid drop: modulators of hepatic lipid droplet formation. AID 1656. AML12 mouse hepatocytes, oleate lipid droplets, BODIPY imaging. actives 0.4% (n = 240,000). inhibition, % at 6.5 µM;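 active = lipid droplet intensity inhibited by at least 50%, with more than 500 cells counted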
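Technique: fluorescence imaging, 20x objective, two fields per well / Assay system: AML12 hepatocytes (mouse) / Measure: % inhibition of lipid droplet signal / Doses: 6.5 µM single-point dosing / Incubation: overnight exposure / Reagent: 100 µM oleic acid challenge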
TLR9-MyD88 block: TLR9-MyD88 interaction inhibition. actives 0.21% (n = 340,000). AID 504734. Q9NR96+Q99836. CHO BLA complementation TLR9-MyD88, CCF4 FRET ratio. inhibition, % at 4.98 µM;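 active = inhibition above the mean over all tested compounds plus 3 SD, cut at about 21% in these data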;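 also: 0% = DMSO only wells and 100% = clavulanate BLA inhibitor control wells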
SR-BI uptake up: SR-BI HDL lipid transfer activation | CHO ldlA[mSR-BI] cells, DiI-HDL uptake fluorescence, 3 h; 100 = double the neutral-control signal | activation, % at 12.5 µM | actives 0.096% (n = 320,000) | AID 504775;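 active = mean replicate activation of at least 60% and every replicate at or above 60%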;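 also: 0% = median plate neutral-control signal and 100% = twice that signal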
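Test system: SR-BI-overexpressing, LDLR-lacking CHO cells; Medium: Ham's F12 with 0.5% BSA, HEPES 25 mM, pH 7.4; Schedule: 3 h, 37 °C; Technique: bottom-read fluorescence, 550/595 nm.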
NOD2-RIPK2 inh: blocks binding of human NOD2 to RIPK2; CHO BLA complementation NOD2-RIPK2, CCF4 ratio; O43353; inhibition, % at 4.98 µM; actives 0.38% (n = 360,000); in the data active = inhibition above about 21%;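 also: 0% = vehicle only and 100% = reference blocker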
SR-BI HDL uptake: mouse SR-BI HDL lipid transfer inhibition; Q61009; ldlA[mSR-BI] CHO cells, DiI-HDL uptake fluorescence, 3 h; inhibition, % at 12.5 µM; actives 0.96% (n = 320,000);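 active = mean replicate inhibition of at least 70% and a set share of replicates each scoring 70 or more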;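 also: 0% = median of neutral control wells and 100% = median of positive control wells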
TLR4 MyD88 comp: TLR4-MyD88 interaction inhibition in cells | inhibition, % at 8.4 µM | HeLa CL3-4 TLR4/MyD88 BLA complementation, FRET ratio | AID 861 | actives 0.18% (n = 200,000); in the data active = inhibition above about 25%;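 also: 0% = vehicle and 100% = reference inhibitor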
TLR9-MyD88 cf: TLR9-MyD88 interaction inhibition, confirmation; inhibition, % at 4.98 µM; CHO TLR9/MyD88 BLA complementation, CCF4 FRET ratio; shares compounds with TLR9-MyD88 block; actives 51% (n = 680);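 active = mean inhibition across three repeats above about 21% taken from the earlier screen, limit read from the data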;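 also: blue over green emission ratio reports constitutive TLR9 MyD88 association via BLA complementation; 0% = DMSO vehicle wells and 100% = clavulanate BLA inhibitor wells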
BLA counter-1: beta-lactamase reporter inhibition, counter-screen artifact; AID 540251; actives 7% (n = 680); inhibition, % at 4.98 µM; shares compounds with TLR9-MyD88 block; CHO-BLA cells, CCF4 FRET ratio, BLA reporter;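 active = mean inhibition above a 50% cutoff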;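 also: counterscreen of TLR9-MyD88 hits on CMV-driven BLA in CHO-K1 cells; 0% = DMSO alone and 100% = clavulanate blocking BLA; higher means less blue over green ratio so more BLA blockade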
TLR9 CHO cytotox: counter-screen for TLR9-MyD88 inhibitors: cytotoxicity in CHO cells; shares compounds with TLR9-MyD88 block; luminescence; inhibition, % at 4.98 µM; actives 39% (n = 680); AID 588336; in the data active = inhibition above about 11%
NOD2-RIPK2 conf: confirmation of human NOD2-RIPK2 interaction inhibitors; shares compounds with NOD2-RIPK2 inh; CHO cells, NOD2-RIPK2 BLA complementation, CCF4 FRET; inhibition, % at 4.98 µM; actives 70% (n = 1,200); AID 624370;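 active = mean inhibition across replicates above a set limit taken from the earlier primary screen, cut at about 21% in these data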;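 also: 0% = DMSO-only wells and the high end = clavulanate BLA-blocked wells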
BLA counter-2: hits BLA reporter in NOD2-RIPK2 inhibitor counterscreen | shares compounds with NOD2-RIPK2 inh | AID 624371 | CHO BLA reporter, CCF4 FRET ratio | inhibition, % at 4.98 µM | actives 57% (n = 1,200);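 active = mean inhibition above the low-control mean inhibition plus three low-control SD, cut at about 11% in these data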;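 also: 0% = DMSO only wells and 100% = clavulanate high control wells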
* = called active by the depositor; u = inconclusive; x = no result shown. Most compounds without a hit are left out; they make up all but 1.6% or so of the library.

SMILES	Hep lipid drop	TLR9-MyD88 block	SR-BI uptake up	NOD2-RIPK2 inh	SR-BI HDL uptake	TLR4 MyD88 comp	TLR9-MyD88 cf	BLA counter-1	TLR9 CHO cytotox	NOD2-RIPK2 conf	BLA counter-2
CN(C)c1ccc(Cl)c(NC(N)=S)c1	x	12.1	x	-3.2	x	x	x	x	x	x	x
Fc1ccccc1N1CCN(Cc2cc(-c3ccccc3)on2)CC1	x	21.4*	19.4	8.0	-19.4	x	1.3	3.4	3.7	x	x
CCOc1ccc(CCNC(=O)c2[nH]c(C)c(C(C)=O)c2CC)cc1OCC	16.2	-3.6	-9.7	-3.1	9.7	7.8	x	x	x	x	x
COCCN=c1scc(-c2ccc3c(c2)NC(=O)CO3)n1/N=C(\C)c1ccc(O)cc1	0.0	6.2	-70.6	-8.3	u	x	x	x	x	x	x
Cc1nc(N2CCN(C)CC2)c2sc(=S)n(-c3ccccc3)c2n1	3.9	3.9	-25.3	4.1	25.3	-13.9	x	x	x	x	x
CCOC(=O)CCS(=O)(=O)c1nc(-c2ccccc2)cc(C(F)(F)F)n1	-1.0	32.9*	8.6	69.3*	-8.6	24.2	39.4*	13.3	96.6*	x	x
CCCNC(=O)c1nnsc1S(=O)(=O)c1ccc(Cl)cc1	3.9	35.0*	-0.5	84.5*	0.5	17.9	36.5*	8.7	99.0*	85.1*	23.1*
O=C(NCc1ccccc1)C(c1ccccc1)N(C(=O)c1csnn1)C1CCCC1 (stereo unspecified)	40.0	5.6	x	-6.0	x	x	x	x	x	x	x
COc1ccc(C2=Nc3ccccc3N(C(=O)c3ccc4c(c3)OCO4)C2C(=O)Nc2c(C)cccc2C)cc1 (stereo unspecified)	x	x	x	-9.7	x	x	x	x	x	x	x
CCOC(=O)C1=C(CN2CCCCCC2)NC(=O)NC1c1ccc2c(c1)OCO2 (stereo unspecified)	-2.3	-8.4	-57.6	-1.2	57.6	1.0	x	x	x	x	x
Cc1cc(O)c(C(=O)/C=C/c2cccc([N+](=O)[O-])c2)c(=O)o1	10.3	-5.7	-0.5	1.9	0.5	x	x	x	x	x	x
CC(=O)C1=C(C)NC(SCC(=O)c2ccc(Cl)c(Cl)c2)=C(C#N)C1c1ccco1 (stereo unspecified)	x	21.0*	-25.0	3.8	25.0	18.5	7.1	7.5	8.9	x	x
CCOc1ccc(N2CC(C(=O)Nc3cccc(S(=O)(=O)N4CCOCC4)c3)CC2=O)cc1 (stereo unspecified)	x	-5.8	x	3.2	x	x	x	x	x	x	x
Cc1ccc(S(=O)(=O)Nc2cccc3ncccc23)s1	x	43.5*	0.0	55.2*	0.0	18.7	19.8	7.9	100.7*	x	x
N#C/C(=C\c1ccc(Sc2ccc(Cl)cc2)o1)c1nc2ccccc2[nH]1	-5.9	34.4*	22.0	33.9*	-22.0	20.9	19.4	23.6	2.4	39.4*	42.6*
COc1cc(/C=C/C(=O)/C=C(O)/C=C/c2ccc(O)c(OC)c2)ccc1O	x	28.0*	-39.6	53.5*	39.6	x	29.9*	27.6	6.0	55.4*	56.9*
Cc1cccc(NC(=O)c2cc(-c3cc(Cl)ccc3O)n[nH]2)c1	1.2	22.8*	-13.0	-39.7	13.0	x	-5.5	-2.0	-10.0	x	x
COc1cc(/C=C2/S/C(=N/S(=O)(=O)c3ccccc3)NC2=O)c([N+](=O)[O-])cc1OC	13.6	-3.5	25.8	-6.7	-25.8	4.6	x	x	x	x	x
O=C(N/N=C/c1ccccc1O)c1ccncc1	x	-8.3	-47.8	-5.6	47.8	x	x	x	x	x	x
CCN(CC(=O)NCc1ccc(F)cc1)C(=O)c1cccnc1SC	-24.4	-2.4	x	-6.2	x	x	x	x	x	x	x
Cc1cc2c(c(SCC#N)n1)C(=O)OC2	0.4	1.4	-16.4	-6.0	16.4	-14.6	x	x	x	x	x
COc1ccc(C2CC(c3ccncc3)=NN2c2ccc(S(N)(=O)=O)cc2)cc1 (stereo unspecified)	x	19.5	-4.9	36.7*	4.9	x	12.1	19.0	15.9*	x	x
CCOC(=O)CS(=O)(=O)c1nc(-c2ccc(F)cc2)cc(C(F)(F)F)n1	-9.0	42.1*	-19.8	69.5*	19.8	6.8	37.0*	14.2	99.4*	x	x
CS(=O)(=O)c1nc(-c2ccc(F)cc2)cc(C(F)(F)F)n1	-10.9	40.0*	14.1	62.1*	-14.1	15.2	34.6*	8.0	97.4*	62.0*	12.4*
C/C(=N/Nc1ccc([N+](=O)[O-])cc1)c1c[nH]c2ccccc12	13.3	37.3*	-126.7	6.6	126.6*	x	24.3*	19.3	2.7	x	x

From PubChem
